Publication PMC6471013 (Chemistry (Weinheim an Der Bergstrasse, Germany), 2018)
Where two headings read alike, the source gives them in different places.

Columns and labels:
[1] = target: Recombinant human integrin αvβ3 receptor (Homo sapiens, UniProt P05106+P06756); assay type: binding; details: competition with biotinylated vitronectin for the isolated αvβ3 receptor
Outline: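 Test compound competes with biotinylated vitronectin for binding to the αvβ3 receptor. IC50 is the concentration giving 50 % inhibition of vitronectin binding, estimated by curve fitting. Values are mean ± SD of duplicate determinations.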

[2] = test system: αvβ3‐expressing human renal cell carcinoma 786‐O cells; assay: Cell antiproliferative assay, 96 h, with or without elastase; assay type: cell-based; details: 786-0, 96 h
Outline: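 786‐O renal carcinoma cells (αvβ3-positive) exposed to test compound for 96 h, with or without 50 nm elastase from human leukocytes. IC50 taken as the concentration giving 50 % inhibition of cell viability. Samples run in triplicate.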

Sequence of Recombinant human integrin αvβ3 receptor (P06756 31-992 limits assumed): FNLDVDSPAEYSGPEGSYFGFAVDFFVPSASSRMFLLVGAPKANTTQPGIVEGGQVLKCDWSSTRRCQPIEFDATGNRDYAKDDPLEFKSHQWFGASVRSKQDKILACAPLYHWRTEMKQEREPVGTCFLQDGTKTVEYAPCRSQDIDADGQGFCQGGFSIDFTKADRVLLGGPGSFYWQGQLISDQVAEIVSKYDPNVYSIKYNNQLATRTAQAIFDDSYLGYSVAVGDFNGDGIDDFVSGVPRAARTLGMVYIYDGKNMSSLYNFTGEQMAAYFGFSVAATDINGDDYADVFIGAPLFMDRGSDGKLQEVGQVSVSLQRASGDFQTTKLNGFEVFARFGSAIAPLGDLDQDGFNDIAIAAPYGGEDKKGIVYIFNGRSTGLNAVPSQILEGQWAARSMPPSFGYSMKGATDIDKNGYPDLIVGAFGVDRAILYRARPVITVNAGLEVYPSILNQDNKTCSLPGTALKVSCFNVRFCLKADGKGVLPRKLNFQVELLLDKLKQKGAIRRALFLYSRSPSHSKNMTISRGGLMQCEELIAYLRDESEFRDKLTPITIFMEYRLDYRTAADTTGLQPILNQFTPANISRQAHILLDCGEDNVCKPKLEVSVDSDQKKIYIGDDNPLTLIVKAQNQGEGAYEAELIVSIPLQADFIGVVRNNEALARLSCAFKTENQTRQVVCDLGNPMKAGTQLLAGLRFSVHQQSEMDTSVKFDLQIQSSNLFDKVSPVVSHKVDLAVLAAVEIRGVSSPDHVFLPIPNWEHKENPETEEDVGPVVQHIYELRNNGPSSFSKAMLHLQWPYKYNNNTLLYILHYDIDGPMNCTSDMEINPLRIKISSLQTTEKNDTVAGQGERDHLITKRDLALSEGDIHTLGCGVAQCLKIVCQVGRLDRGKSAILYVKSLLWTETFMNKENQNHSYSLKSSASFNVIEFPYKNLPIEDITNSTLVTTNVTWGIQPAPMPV
Sequence of Recombinant human integrin αvβ3 receptor (P05106 27-718 limits assumed): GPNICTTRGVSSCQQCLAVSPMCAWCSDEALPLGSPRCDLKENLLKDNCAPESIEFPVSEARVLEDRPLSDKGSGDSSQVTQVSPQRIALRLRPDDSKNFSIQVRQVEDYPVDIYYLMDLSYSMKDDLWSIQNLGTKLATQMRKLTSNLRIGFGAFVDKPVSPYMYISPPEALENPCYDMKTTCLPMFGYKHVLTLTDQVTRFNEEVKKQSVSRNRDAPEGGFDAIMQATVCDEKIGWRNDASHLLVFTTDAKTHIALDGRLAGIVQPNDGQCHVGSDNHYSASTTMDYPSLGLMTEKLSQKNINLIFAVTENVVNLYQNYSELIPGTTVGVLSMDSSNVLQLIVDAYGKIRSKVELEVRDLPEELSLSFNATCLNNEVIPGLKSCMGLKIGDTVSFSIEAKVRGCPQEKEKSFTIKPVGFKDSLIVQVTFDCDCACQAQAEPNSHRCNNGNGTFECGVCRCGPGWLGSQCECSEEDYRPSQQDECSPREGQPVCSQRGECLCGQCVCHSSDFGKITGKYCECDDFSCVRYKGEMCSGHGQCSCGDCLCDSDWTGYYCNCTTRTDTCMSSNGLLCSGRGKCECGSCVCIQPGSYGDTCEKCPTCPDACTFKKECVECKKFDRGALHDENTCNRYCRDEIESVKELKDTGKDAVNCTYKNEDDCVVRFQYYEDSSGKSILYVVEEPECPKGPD

SMILES	αvβ3 integrin binding IC50, in words [1]	IC50 ([2]; read-out: IC50, added elastase NO) [nM]	IC50 ([2]; read-out: IC50, added elastase YES) [nM]
CN1C(=CC=CC=CC2=[N+](CCCCCC(=O)NCc3ccc(CN4C(=O)[C@@H]5CC(=O)N[C@@H](CCCNC(=N)N)C(=O)NCC(=O)N[C@@H](CC(=O)O)C(=O)NC[C@@H]4C(=O)N5)cc3)c3ccc(S(=O)(=O)[O-])cc3C2(C)C)C(C)(C)c2cc(S(=O)(=O)O)ccc21 [compound 2, cyclo(DKP‐RGD)‐sCy5]	low‐nanomolar	–	–
CC(=O)O[C@H]1C(=O)[C@@]2(C)[C@H]([C@H](OC(=O)c3ccccc3)[C@]3(O)C[C@H](OC(=O)[C@H](O)[C@@H](NC(=O)c4ccccc4)c4ccccc4)C(C)=C1C3(C)C)[C@]1(OC(C)=O)CO[C@@H]1C[C@@H]2O [compound 12, Paclitaxel]	–	35.8 ± 16.7	29.5 ± 7.6
N=C(N)NCCC[C@@H]1NC(=O)C[C@@H]2NC(=O)[C@@H](CNC(=O)[C@H](CC(=O)O)NC(=O)CCNC1=O)N(Cc1ccccc1)C2=O [compound 3, cyclo(DKP‐RβAD)]	micromolar	–	–
